The list shows a part of the results. Unmarked numbers belong to inactive results.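 How the source made its calls: active means fluorescence beyond the plate control mean plus 3 SD, with a fluorescence-to-maximum score over 2 (cut at about 25 in these data); inactive means the rest.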

This assay can be described thus: compound autofluorescence in ABCB1-expressing CCRF-Adr cells, confirmation, artefact control for ABC transporter inhibitor project, cell-based, 488/530 nm, flow cytometry (AID 1483). Particulars: compound autofluorescence 488/530 nm, at 6.6 µM, active compounds read high. A digest of the protocol:
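material = unlabeled drug-resistant CCRF-Adr cells | input = 3 million cells per mL, final in well | probe or stimulus = JC-1 substrate omitted | schedule = 10 min rotation at 25 °C | signal = flow cytometric MFI, 530 ± 20 nm | control set = DMSO-treated cell wells as background reference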

Consider `COC(=O)COc1cc(C)cc2oc(=O)c3c(c12)CCCC3`, for which the fluorescence is 2.91.
